One may read the logD as the decadic logarithm of the distribution of all forms, ionised or not, between an organic phase and buffer at a given pH. High values mean a more lipophilic compound, low ones a more hydrophilic compound.

Data set [1] has as its system Cerebellum. Briefly: Biodistribution in Sprague-Dawley rat cerebellum at 5 MBq, iv after 30 mins by autoradiography in presence of 1 mg/kg of mGluR1 antagonist JNJ16259685. Type of data set: organism-based. Also noted: dose 1 mg/kg, route intravenous. As to conditions: in vivo, 0.5 h. The gist of the method:
(§1)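 Male Sprague–Dawley rats given about 5 MBq radioligand in saline by tail vein, with or without co-injected JNJ16259685 at 1 mg/kg. Killed by cervical dislocation 30 min after injection. Brains frozen on dry ice, cut into 20 µm sagittal sections, and imaged by autoradiography as for the in vitro sections.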

Data set [2] deals with Cerebral cortex. Briefly: Biodistribution in Sprague-Dawley rat cerebral cortex at 5 MBq, iv after 30 mins by autoradiography in presence of 1 mg/kg of mGluR1 antagonist JNJ16259685. Type of data set: organism-based. Also noted: dose 1 mg/kg, route intravenous. As to conditions: in vivo, 0.5 h. Summed up:
as §1

Data set [3] relates to Rattus norvegicus. Kind of data set: Biodistribution in Sprague-Dawley rat pons-medulla at 5 MBq, iv after 30 mins by autoradiography in presence of 1 mg/kg of mGluR1 antagonist JNJ16259685. Type of data set: organism-based. Also noted: dose 1 mg/kg, route intravenous. As to conditions: in vivo, 0.5 h. The gist of the method: as §1
Data set [4] relates to Rattus norvegicus. Kind of data set: Biodistribution in Sprague-Dawley rat pons-medulla at 5 MBq, iv after 30 mins by autoradiography. Type of data set: ADME, organism-based. As to conditions: in vivo, 0.5 h. Summed up: as §1
Data set [5] relates to Striatum. Briefly: Biodistribution in Sprague-Dawley rat striatum at 5 MBq, iv after 30 mins by autoradiography in presence of 1 mg/kg of mGluR1 antagonist JNJ16259685. Type of data set: organism-based. Also noted: dose 1 mg/kg, route intravenous. As to conditions: in vivo, 0.5 h. Summed up: as §1
Data set [6] has as its system Hippocampus. Briefly: Biodistribution in Sprague-Dawley rat hippocampus at 5 MBq, iv after 30 mins by autoradiography in presence of 1 mg/kg of mGluR1 antagonist JNJ16259685. Type of data set: organism-based. Further details: dose 1 mg/kg, route intravenous. As to conditions: in vivo, 0.5 h. Summed up: as §1
Data set [7] has as its system Thalamus. Kind of data set: Biodistribution in Sprague-Dawley rat thalamus at 5 MBq, iv after 30 mins by autoradiography in presence of 1 mg/kg of mGluR1 antagonist JNJ16259685. Further details: dose 1 mg/kg, route intravenous. Type of data set: organism-based. As to conditions: in vivo, 0.5 h. Summed up:
as §1

The subject of data set [8] is Cerebellum. Kind of data set: Biodistribution in Sprague-Dawley rat cerebellum at 5 MBq, iv after 30 mins by autoradiography. As to conditions: in vivo, 0.5 h. Type of data set: ADME, organism-based. The gist of the method: as §1
The test system of data set [9] is Striatum. Briefly: Biodistribution in Sprague-Dawley rat striatum at 5 MBq, iv after 30 mins by autoradiography. As to conditions: in vivo, 0.5 h. Type of data set: ADME, organism-based. The gist of the method: as §1
Data set [10] deals with Hippocampus. Briefly: Biodistribution in Sprague-Dawley rat hippocampus at 5 MBq, iv after 30 mins by autoradiography. Type of data set: ADME, organism-based. As to conditions: in vivo, 0.5 h. The gist of the method: as §1
Data set [11] has as its system Cerebral cortex. Briefly: Biodistribution in Sprague-Dawley rat cerebral cortex at 5 MBq, iv after 30 mins by autoradiography. Type of data set: ADME, organism-based. As to conditions: in vivo, 0.5 h. The gist of the method: as §1
Data set [12] in a line: Octanol-water distribution coefficient, Log D of the compound in at pH 7.4 by shaking method. Type of data set: physicochemical. Summed up: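 Radioligand partitioned between n-octanol and PBS at pH 7.4 by shaking. Vortexed 3 min at room temperature, centrifuged 3500 rpm for 5 min. 1 mL of each phase weighed and counted. Organic layer re-partitioned until Log D values were consistent. Log D = Log[cpm/g octanol / cpm/g PBS]. Done in triplicate.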

Data set [13] has as its system Thalamus. Briefly: Biodistribution in Sprague-Dawley rat thalamus at 5 MBq, iv after 30 mins by autoradiography. Type of data set: ADME, organism-based. As to conditions: in vivo, 0.5 h. The gist of the method: as §1

With `CC(C)Nc1cc(-c2csc(N(C)C(=O)c3ccc([18F])cc3)n2)ncn1`, the Drug uptake in the data set with Cerebellum [1] is recorded as 76.6 PSL/mm2; in the data set on Cerebral cortex [2], 49.6 PSL/mm2; with Rattus norvegicus [3], 58.8 PSL/mm2; with Rattus norvegicus [4], 69.3 PSL/mm2; with Striatum [5], 54.1 PSL/mm2; in the data set on Hippocampus [6], 58.3 PSL/mm2. Besides, the Drug uptake is 63.1 PSL/mm2 in the data set on Thalamus [7]; 635.9 PSL/mm2 with Cerebellum [8]; 478.5 PSL/mm2 in the data set with Striatum [9]; 428.1 PSL/mm2 in the data set with Hippocampus [10]; 342.2 PSL/mm2 with Cerebral cortex [11]; 672.6 PSL/mm2 with Thalamus [13]. In data set [12], this compound registered a logD of 1.46.
